Measurements published in ChEMBL document CHEMBL4425109, “Optimization of Cyclic Plasmin Inhibitors: From Benzamidines to Benzylamines” (J Med Chem, 2016).

Legend:
Plasma [1] = experiment: Antifibrinolytic activity in human plasma assessed as inhibition of tPA-induced plasmin formation after 40 mins; format: functional, cell-free
How it was run: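 Citrated human plasma at 37 °C with CaCl2 (12.5 mM in assay), tissue factor (stock 1/500 in assay) and tPA (12.3 nM in assay). Inhibitor dilutions, from 10 mM DMSO stocks diluted in 0.9% NaCl, were preincubated 5 min at 37 °C with these reagents, then started with prewarmed plasma. OD405 was read over 40 min.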

Plasminogen [2] = biological target: T1, Plasminogen (Homo sapiens, UniProt P00747); experiment: Inhibition of human plasmin using Mes-DSer(Bzl)-Phe-Arg-AMC as substrate by Dixon plot analysis
Target sequence in this assay (P00747 97-580 limits assumed): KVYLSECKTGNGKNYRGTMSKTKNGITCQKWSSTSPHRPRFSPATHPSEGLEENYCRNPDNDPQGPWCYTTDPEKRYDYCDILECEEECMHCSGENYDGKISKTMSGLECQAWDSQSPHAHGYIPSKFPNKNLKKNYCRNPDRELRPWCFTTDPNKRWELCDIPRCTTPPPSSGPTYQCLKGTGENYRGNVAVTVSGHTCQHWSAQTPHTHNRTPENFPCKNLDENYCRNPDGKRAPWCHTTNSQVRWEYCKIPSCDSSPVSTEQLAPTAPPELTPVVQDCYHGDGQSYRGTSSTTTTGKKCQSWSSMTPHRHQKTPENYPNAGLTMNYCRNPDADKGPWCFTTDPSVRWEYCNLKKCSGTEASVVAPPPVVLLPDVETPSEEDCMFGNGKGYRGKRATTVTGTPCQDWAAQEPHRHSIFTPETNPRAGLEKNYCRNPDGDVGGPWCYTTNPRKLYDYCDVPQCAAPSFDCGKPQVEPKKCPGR
Target sequence in this assay (P00747 581-810 limits assumed): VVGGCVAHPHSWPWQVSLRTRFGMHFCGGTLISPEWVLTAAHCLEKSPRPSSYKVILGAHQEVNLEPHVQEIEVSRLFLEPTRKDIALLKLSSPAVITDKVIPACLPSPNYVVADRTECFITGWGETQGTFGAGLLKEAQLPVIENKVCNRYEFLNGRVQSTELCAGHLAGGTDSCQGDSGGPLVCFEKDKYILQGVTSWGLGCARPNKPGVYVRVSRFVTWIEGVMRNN

Trypsin [3] = biological target: Trypsin (Sus scrofa, UniProt P00761); experiment: Inhibition of porcine trypsin using Mes-DArg-Gly-Arg-AMC as substrate by Dixon plot analysis
Chain of Trypsin (Sus scrofa, UniProt P00761) (P00761 whole entry): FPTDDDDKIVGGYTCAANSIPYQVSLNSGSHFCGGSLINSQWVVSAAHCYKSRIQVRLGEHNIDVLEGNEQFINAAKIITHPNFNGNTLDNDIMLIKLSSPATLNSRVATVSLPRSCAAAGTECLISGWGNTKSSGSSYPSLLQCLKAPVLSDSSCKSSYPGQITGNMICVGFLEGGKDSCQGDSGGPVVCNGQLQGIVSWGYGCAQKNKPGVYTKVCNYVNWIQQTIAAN
How it was run: (§1)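 Porcine trypsin, 30 pM final, with substrate Mes-DArg-Gly-Arg-AMC (KM 8.3 μM). Buffer was 50 mM Tris·HCl pH 8.0 containing 154 mM NaCl, at room temperature. Reaction was started by enzyme and fluorescence read at ex 355 / em 460 nm. Ki was obtained from Dixon plots, mean of at least two measurements.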

[4] = biological target: Vitamin K-dependent protein C (Homo sapiens, UniProt P04070); experiment: Inhibition of human activated Protein C using Mes-DArg-Pro-Arg-AMC as substrate by Dixon plot analysis
Chain of Vitamin K-dependent protein C (P04070 43-197 limits assumed): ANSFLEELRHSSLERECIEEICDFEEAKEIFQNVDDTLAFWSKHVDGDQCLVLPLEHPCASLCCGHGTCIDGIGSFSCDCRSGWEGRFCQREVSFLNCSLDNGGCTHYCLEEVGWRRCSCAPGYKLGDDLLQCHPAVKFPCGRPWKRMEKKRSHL
Chain of Vitamin K-dependent protein C (P04070 212-461 limits assumed): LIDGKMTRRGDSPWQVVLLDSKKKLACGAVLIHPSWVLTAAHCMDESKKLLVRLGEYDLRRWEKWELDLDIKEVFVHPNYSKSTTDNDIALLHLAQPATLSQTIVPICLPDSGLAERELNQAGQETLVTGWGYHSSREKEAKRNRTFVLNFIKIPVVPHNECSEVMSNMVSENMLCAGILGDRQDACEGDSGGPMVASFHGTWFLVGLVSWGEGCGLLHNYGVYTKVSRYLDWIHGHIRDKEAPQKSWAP
How it was run: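 Human aPC, 293 pM final. Run at room temperature in 50 mM Tris·HCl pH 8.0 with 154 mM NaCl. Substrate Mes-DArg-Pro-Arg-AMC, KM 26 μM. Fluorescence was read at ex 355 / em 460 nm, with reaction started by enzyme. Ki came from Dixon plots, mean of at least two measurements.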

Plasminogen [5] = biological target: T1, Plasminogen; experiment: Binding affinity to human plasmin assessed as slow binding constant in presence of Mes-DArg-Phe-Arg-AMC after 20 mins by Dixon plot analysis
Target sequence in this assay (P00747 97-580 limits assumed): as the sequence (P00747 97-580 limits assumed) above
Target sequence in this assay (P00747 581-810 limits assumed): as the sequence (P00747 581-810 limits assumed) above

Prothrombin = Prothrombin (Bos taurus, UniProt P00735); experiment: Inhibition of bovine thrombin using Tos-Gly-Pro-Arg-AMC as substrate by Dixon plot analysis
How it was run: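 Bovine thrombin at 31 pM in assay, KM 5.4 μM for the substrate. Run at room temperature in 50 mM Tris·HCl pH 8.0 with 154 mM NaCl. Fluorescence read at ex 355 / em 460 nm, reaction started by enzyme addition. Ki from Dixon plots, average of at least two measurements.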

Plasma kallikrein = Plasma kallikrein (Homo sapiens, UniProt P03952); experiment: Inhibition of human plasma kallikrein using Mes-DArg-Pro-Arg-AMC as substrate by Dixon plot analysis
Chain of Plasma kallikrein (P03952 20-390 limits assumed): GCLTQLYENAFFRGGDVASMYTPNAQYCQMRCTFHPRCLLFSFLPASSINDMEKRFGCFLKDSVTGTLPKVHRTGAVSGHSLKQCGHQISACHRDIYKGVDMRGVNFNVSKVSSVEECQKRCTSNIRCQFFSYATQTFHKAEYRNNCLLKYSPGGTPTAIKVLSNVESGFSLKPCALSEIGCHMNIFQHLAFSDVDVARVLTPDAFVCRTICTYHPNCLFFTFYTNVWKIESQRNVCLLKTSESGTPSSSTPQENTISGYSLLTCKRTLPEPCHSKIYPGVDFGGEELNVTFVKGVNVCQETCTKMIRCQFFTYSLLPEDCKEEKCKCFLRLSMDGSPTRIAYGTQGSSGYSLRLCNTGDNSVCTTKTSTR
Chain of Plasma kallikrein (P03952 391-638 limits assumed): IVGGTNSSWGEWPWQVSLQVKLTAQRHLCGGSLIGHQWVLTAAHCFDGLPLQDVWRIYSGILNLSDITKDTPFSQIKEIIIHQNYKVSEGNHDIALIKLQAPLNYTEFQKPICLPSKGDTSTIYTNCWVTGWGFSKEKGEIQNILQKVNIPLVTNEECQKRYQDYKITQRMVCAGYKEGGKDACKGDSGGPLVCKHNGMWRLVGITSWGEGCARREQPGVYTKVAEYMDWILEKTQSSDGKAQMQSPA
How it was run: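 Human plasma kallikrein (112 pM final) was assayed at room temperature in Tris·HCl 50 mM pH 8.0 with NaCl 154 mM. Mes-DArg-Pro-Arg-AMC served as substrate (KM 39 μM). Fluorescence was read at ex 355 / em 460 nm, with reactions started by enzyme.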

Coagulation factor X = Coagulation factor X (Homo sapiens, UniProt P00742); experiment: Inhibition of human f10a using Mes-DArg-Pro-Arg-AMC as substrate by Dixon plot analysis
Chain of Coagulation factor X (P00742 41-179 limits assumed): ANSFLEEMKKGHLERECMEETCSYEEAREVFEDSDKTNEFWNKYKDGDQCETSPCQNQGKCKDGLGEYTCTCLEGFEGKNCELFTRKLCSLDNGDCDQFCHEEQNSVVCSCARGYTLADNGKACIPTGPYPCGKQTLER
Chain of Coagulation factor X (P00742 235-488 limits assumed): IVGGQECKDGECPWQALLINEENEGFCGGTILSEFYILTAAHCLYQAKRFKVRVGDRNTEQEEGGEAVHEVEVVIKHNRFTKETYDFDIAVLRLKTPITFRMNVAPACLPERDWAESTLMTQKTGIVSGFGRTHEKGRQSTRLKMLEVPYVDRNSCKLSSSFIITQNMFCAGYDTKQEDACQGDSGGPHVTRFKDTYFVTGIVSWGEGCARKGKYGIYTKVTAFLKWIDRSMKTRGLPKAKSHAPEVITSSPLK
How it was run: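 Human factor Xa, 97 pM in assay, in 50 mM Tris·HCl pH 8.0 with 154 mM NaCl at room temperature. Fluorogenic substrate Mes-DArg-Pro-Arg-AMC (KM 28 μM), read at ex 355 / em 460 nm after starting with enzyme. Ki was taken from Dixon plots and averaged over at least two measurements.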

Plasminogen [6] = biological target: T1, Plasminogen; experiment: Inhibition of human plasmin
Target sequence in this assay (P00747 whole entry, looked up): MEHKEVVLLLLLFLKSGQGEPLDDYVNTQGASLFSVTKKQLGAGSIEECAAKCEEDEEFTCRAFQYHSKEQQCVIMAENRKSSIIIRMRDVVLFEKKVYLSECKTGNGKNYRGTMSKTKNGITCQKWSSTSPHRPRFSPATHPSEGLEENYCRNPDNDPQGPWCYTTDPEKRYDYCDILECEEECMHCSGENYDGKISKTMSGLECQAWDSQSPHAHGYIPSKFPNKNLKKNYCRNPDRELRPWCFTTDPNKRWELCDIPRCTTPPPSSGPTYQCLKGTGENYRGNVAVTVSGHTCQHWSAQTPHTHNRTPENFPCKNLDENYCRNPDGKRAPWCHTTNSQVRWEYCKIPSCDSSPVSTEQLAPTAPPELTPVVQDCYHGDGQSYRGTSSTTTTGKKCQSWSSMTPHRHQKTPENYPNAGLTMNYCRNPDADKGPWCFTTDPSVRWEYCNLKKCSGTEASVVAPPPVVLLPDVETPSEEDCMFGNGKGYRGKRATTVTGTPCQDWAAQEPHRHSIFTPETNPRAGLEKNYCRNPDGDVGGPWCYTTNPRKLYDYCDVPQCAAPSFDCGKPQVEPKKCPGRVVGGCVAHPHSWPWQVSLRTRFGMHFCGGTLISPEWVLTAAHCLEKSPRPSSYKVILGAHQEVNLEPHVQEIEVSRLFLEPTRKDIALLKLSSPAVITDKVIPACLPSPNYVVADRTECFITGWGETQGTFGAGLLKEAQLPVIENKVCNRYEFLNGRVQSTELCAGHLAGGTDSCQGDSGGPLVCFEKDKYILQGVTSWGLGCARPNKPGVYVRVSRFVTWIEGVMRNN

Plasma [7] = experiment: Inhibition of TF/Ca2+-induced clotting in human plasma after 40 mins; format: cell-free
How it was run: (§2)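 Clotting was triggered in citrated human plasma at 37 °C by tissue factor (stock 1/500 in assay) plus CaCl2 (12.5 mM in assay), with tPA 12.3 nM present. Inhibitor was tested at 10–200 nM after 5 min preincubation of reagents at 37 °C. Clot formation was followed as the rapid initial OD405 rise to a plateau, read over 40 min.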

Trypsin [8] = biological target: Trypsin (Homo sapiens, UniProt P07477+P07478+P35030); experiment: Inhibition of trypsin (unknown origin); format: protein assay; how it was run: as §1
Plasma [9] = experiment: Potency index, ratio of aprotinin IC50 to compound IC50 for inhibition of tPA-induced plasmin formation in human plasma; format: functional
Plasma [10] = experiment: Inhibition of TF/Ca2+-induced clotting in human plasma at 10 to 200 nM after 40 mins; format: cell-free; details: 0.2 µM; how it was run: as §2

Compound | IC50 (Plasma [1]) [µM] | Ki (Plasminogen [2]) [nM] | Ki (Trypsin [3]) [µM] | Ki [4] [µM] | Ki (Plasminogen [5]) [µM] | Ki (Prothrombin) [µM] | Ki (Plasma kallikrein) [µM] | Ki (Coagulation factor X) [µM] | Ki (Plasminogen [6]) [µM] | Activity (Plasma [7]) | Ki (Trypsin [8]) [µM] | Ratio IC50 (Plasma [9]) | Activity (Plasma [10])
N=C(N)c1ccc(CNC(=O)[C@@H]2Cc3ccc(cc3)NC(=O)CCN3CCN(CCC(=O)Nc4ccc(cc4)C[C@@H](NS(=O)(=O)NC4CCCCC4)C(=O)N2)CC3)cc1 | 0.055 | 0.13 | 0.021 | 17 | 0.00015 |  |  |  |  |  |  |  | 
N=C(N)c1ccc(CNC(=O)[C@@H]2Cc3ccc(cc3)NC(=O)CN3CCN(CC3)CC(=O)Nc3ccc(cc3)C[C@@H](NS(=O)(=O)c3ccccc3)C(=O)N2)cc1 |  | 0.51 | 0.501 | > 30 |  | 20.7 | 0.54 | > 15 |  |  |  |  | 
N=C(N)NCCCCNC(=O)[C@@H]1Cc2ccc(cc2)NC(=O)CCN2CCN(CCC(=O)Nc3ccc(cc3)C[C@@H](NS(=O)(=O)NC3CCCCC3)C(=O)N1)CC2 |  | 3.7 | 0.59 | 49.3 |  | 1.71 | 10.4 | 28.9 |  |  |  |  | 
N=C(N)c1ccc(CNC(=O)[C@@H]2Cc3ccc(cc3)NC(=O)CCN3CCN(CCC(=O)Nc4ccc(cc4)C[C@@H](NS(=O)(=O)c4ccccc4)C(=O)N2)CC3)cc1 |  | 0.07 | 0.062 | > 13 |  | 42.7 | 0.8 | > 13 |  |  |  |  | 
CC(C)(C)OC[C@@H](NS(=O)(=O)Cc1ccccc1)C(=O)NCC(=O)NCc1ccc(C(=N)N)cc1 |  |  |  |  |  |  |  |  | 7.7 |  |  |  | 
N=C(N)c1ccc(CNC(=O)[C@@H]2Cc3ccc(cc3)NC(=O)CN3CCN(CC3)CC(=O)Nc3ccc(cc3)C[C@@H](NC(=O)CCc3ccccc3)C(=O)N2)cc1 |  | 61.1 | 1.43 | 42 |  | 8.79 | 8.25 | 20.6 |  |  |  |  | 
N=C(N)c1ccc(CNC(=O)[C@@H]2Cc3ccc(cc3)NC(=O)CN3CCN(CC3)CC(=O)Nc3ccc(cc3)C[C@@H](NS(=O)(=O)NC3CCCCC3)C(=O)N2)cc1 | 0.053 |  | 0.136 | > 30 | 0.00042 | 15.8 |  |  |  |  |  |  | 
CN(C)S(=O)(=O)N[C@@H]1Cc2ccc(cc2)NC(=O)CN2CCN(CC2)CC(=O)Nc2ccc(cc2)C[C@@H](C(=O)NCc2ccc(C(=N)N)cc2)NC1=O |  |  |  | 74.7 |  |  |  |  |  |  |  |  | 
N=C(N)c1ccc(CNC(=O)[C@@H]2Cc3ccc(cc3)NC(=O)CN3CCN(CC3)CC(=O)Nc3ccc(cc3)C[C@@H](NC(=O)Cc3ccccc3)C(=O)N2)cc1 |  | 81.3 |  | 212 |  | 72.2 | 7.27 | 202 |  |  |  |  | 
N=C(N)c1ccc(CNC(=O)[C@@H]2Cc3ccc(cc3)NC(=O)CCN3CCN(CCC(=O)Nc4ccc(cc4)C[C@@H](NC(=O)Cc4ccccc4)C(=O)N2)CC3)cc1 |  |  |  | 96.5 |  |  |  |  |  |  |  |  | 
NCc1ccc(CNC(=O)[C@@H]2Cc3ccc(cc3)NC(=O)CCN3CCN(CCC(=O)Nc4ccc(cc4)C[C@@H](NS(=O)(=O)Cc4ccccc4)C(=O)N2)CC3)cc1 |  | 1.2 | 0.156 | 32 |  |  |  |  |  |  |  |  | 
COC(=O)N[C@@H]1Cc2ccc(cc2)NC(=O)CCN2CCN(CCC(=O)Nc3ccc(cc3)C[C@@H](C(=O)NCc3ccc(C(=N)N)cc3)NC1=O)CC2 |  | 0.77 | 0.109 | 51.5 | 0.00085 | 15.3 | 7.25 | 50.7 |  |  |  |  | 
N=C(N)c1ccc(CNC(=O)[C@@H]2Cc3ccc(cc3)NC(=O)CCN3CCN(CCC(=O)Nc4ccc(cc4)C[C@@H](NC(=O)CCc4ccccc4)C(=O)N2)CC3)cc1 |  | 3.93 | 0.757 | 28 |  | 0.199 | 7.41 | 16.1 |  |  |  |  | 
N=C(N)c1ccc(CNC(=O)[C@@H]2Cc3ccc(cc3)NC(=O)CCN3CCN(CCC(=O)Nc4ccc(cc4)C[C@@H](N)C(=O)N2)CC3)cc1 |  |  |  | 106 |  |  |  |  |  |  |  |  | 
N=C(N)c1ccc(CNC(=O)[C@@H]2Cc3ccc(cc3)NC(=O)CCN3CCN(CCC(=O)Nc4ccc(cc4)C[C@@H](NC(=O)CCCc4ccccc4)C(=O)N2)CC3)cc1 |  | 22.7 | 1 | 39.7 |  | 0.712 | 10.5 | 11.5 |  |  |  |  | 
NCCCCNC(=O)[C@@H]1Cc2ccc(cc2)NC(=O)CCN2CCN(CCC(=O)Nc3ccc(cc3)C[C@@H](NS(=O)(=O)NC3CCCCC3)C(=O)N1)CC2 |  | 50.6 | 6.2 | 85.9 |  | 21.9 | 64.4 | 39.5 |  |  |  |  | 
N=C(N)c1ccc(CNC(=O)[C@@H]2Cc3ccc(cc3)NC(=O)CN3CCN(CC3)CC(=O)Nc3ccc(cc3)C[C@@H](N)C(=O)N2)cc1 |  | 66.3 |  | 130 |  | 173 | 9.09 | 114 |  |  |  |  | 
N=C(N)c1ccc(CNC(=O)[C@@H]2Cc3ccc(cc3)NC(=O)CN3CCN(CC3)CC(=O)Nc3ccc(cc3)C[C@@H](NC(=O)CCCc3ccccc3)C(=O)N2)cc1 |  | 75.3 | 1.9 | 47.1 |  | 8.78 | 12.6 | 20.5 |  |  |  |  | 
N=C(N)c1ccc(CNC(=O)[C@@H]2Cc3ccc(cc3)NC(=O)CCN3CCN(CCC(=O)Nc4ccc(cc4)C[C@@H](NC(=O)OCc4ccccc4)C(=O)N2)CC3)cc1 |  |  | 0.103 | 46.5 |  |  |  |  |  |  |  |  | 
N=C(N)c1ccc(CNC(=O)[C@H](Cc2cccc(CN)c2)NC(=O)[C@@H](CCCc2ccccc2)NS(=O)(=O)Cc2cccc(C(=O)O)c2)cc1 |  |  |  |  |  |  |  |  |  | Toxic | 0.0036 |  | 
NCc1ccc(CNC(=O)[C@@H]2Cc3ccc(cc3)NC(=O)CCN3CCN(CCC(=O)Nc4ccc(cc4)C[C@@H](NS(=O)(=O)c4ccccc4)C(=O)N2)CC3)cc1.O=C(O)C(F)(F)F.O=C(O)C(F)(F)F.O=C(O)C(F)(F)F | 0.081 | 0.56 | 1.54 | > 100 | 0.00054 | 36.9 | 48.7 | > 100 |  |  |  | 3 | Non-Toxic
CC(C)(C)OC[C@@H](NS(=O)(=O)c1ccccc1)C(=O)NCC(=O)NCc1ccc(C(=N)N)cc1 |  |  |  |  |  |  |  |  | 24 |  |  |  | 
N=C(N)c1ccc(CNC(=O)[C@@H]2Cc3ccc(cc3)NC(=O)CN3CCN(CC3)CC(=O)Nc3ccc(cc3)C[C@@H](NC(=O)OCc3ccccc3)C(=O)N2)cc1 |  | 5.2 |  | 93.4 |  |  |  |  |  |  |  |  | 
N=C(N)c1ccc(CNC(=O)[C@@H]2Cc3ccc(cc3)NC(=O)CCN3CCN(CCC(=O)Nc4ccc(cc4)C[C@@H](NC=O)C(=O)N2)CC3)cc1 |  | 2.69 | 0.561 | 62.9 |  | > 100 | 3.87 | > 100 |  |  |  |  | 
CCCCS(=O)(=O)N[C@@H]1Cc2ccc(cc2)NC(=O)CCN2CCN(CCC(=O)Nc3ccc(cc3)C[C@@H](C(=O)NCc3ccc(C(=N)N)cc3)NC1=O)CC2 |  | 0.45 | 0.0137 | 4.28 |  | 14.1 | 0.701 | 34.4 |  |  |  |  | 
CC(C)(C)OC(=O)N[C@@H]1Cc2ccc(cc2)NC(=O)CCN2CCN(CCC(=O)Nc3ccc(cc3)C[C@@H](C(=O)NCc3ccc(CN)cc3)NC1=O)CC2 |  | 19.7 | 3.15 | > 100 |  | 15.6 | > 100 | > 100 |  |  |  |  | 
NCc1ccc(CNC(=O)[C@@H]2Cc3ccc(cc3)NC(=O)CCN3CCN(CCC(=O)Nc4ccc(cc4)C[C@@H](NS(=O)(=O)NC4CCCCC4)C(=O)N2)CC3)cc1 | 0.1 | 0.52 | 0.351 | > 100 | 0.00043 | 7.13 | 43.2 | > 100 |  |  |  |  | 
